Screening results as filed in PubChem BioAssay.
Hits are enriched below; roughly 3.7% of the tested compounds scored in any of these assays.
hERG protect: hERG rescue from dofetilide block, primary screen, cell-based, CHO-hERG, FluxOR thallium flux, dofetilide IC70; Voltage-gated inwardly rectifying potassium channel KCNH2 (Homo sapiens), Q12809; dofetilide IC70 present; activation (rescue from dofetilide block), less the hit threshold, % at 10 µM; 310,000 compounds, 0.51% hits; AID 1511, 2009;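 active = activation above the mean of controls blocked by dofetilide plus 5 SD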;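 also: thallium influx through hERG after potassium depolarization seen as dye fluorescence rise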
KCNQ1 pot: potentiators or activators of KCNQ1 channel, primary screen, cell-based, thallium flux, high-throughput; CHO-K1 KCNQ1, thallium flux FluxOR fluorescence; stronger effect = higher value; B-score at 10 µM; 310,000 compounds, 0.35% hits;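 active = fluorescence ratio B-score, a plate-corrected score, at least three library SD, with initial intensity B-score within 5 SD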
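Assay system: CHO-K1 cells stably expressing KCNQ1; Medium: assay buffer with matched DMSO; Also added: K+/Tl+ depolarizing stimulus; Dosing: single dose; Timing: dye 90 min, compound 20 min, room temperature; Measured by: kinetic FluxOR thallium fluorescence, 10-s 1-Hz baseline, 110-s post-stimulus read; Read-out: peak-minus-minimum fluorescence over initial fluorescence, negative-control normalized, B-scored.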
KCNQ1 block: inhibitors of human KCNQ1 channel, primary screen, cell-based, thallium flux, high-throughput; Potassium voltage-gated channel subfamily KQT member 1 (Homo sapiens), P51787; CHO-K1 KCNQ1, FluxOR thallium flux fluorescence; stronger effect = higher value; B-score at 10 µM; 310,000 compounds, 1.3% hits;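 active = compounds whose thallium flux B-score, printed positive for inhibition, exceeds three library SD while starting fluorescence stays within three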;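 also: channel opened by potassium depolarization with thallium stimulus after 20 min compound exposure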
KCNK9 block: KCNK9 potassium channel inhibitors, primary screen, HEK293 cells, thallium flux | FluxOR thallium flux fluorescence; stronger effect = lower value | B-score at 10 µM | 310,000 compounds, 1.2% hits;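 active = ratio B-score over 3 SD below the library mean, with starting fluorescence within 5 SD of its mean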;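 also: negative B-score means less thallium flux so channel inhibition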
Target sequence (Q9NPC2 whole entry, looked up): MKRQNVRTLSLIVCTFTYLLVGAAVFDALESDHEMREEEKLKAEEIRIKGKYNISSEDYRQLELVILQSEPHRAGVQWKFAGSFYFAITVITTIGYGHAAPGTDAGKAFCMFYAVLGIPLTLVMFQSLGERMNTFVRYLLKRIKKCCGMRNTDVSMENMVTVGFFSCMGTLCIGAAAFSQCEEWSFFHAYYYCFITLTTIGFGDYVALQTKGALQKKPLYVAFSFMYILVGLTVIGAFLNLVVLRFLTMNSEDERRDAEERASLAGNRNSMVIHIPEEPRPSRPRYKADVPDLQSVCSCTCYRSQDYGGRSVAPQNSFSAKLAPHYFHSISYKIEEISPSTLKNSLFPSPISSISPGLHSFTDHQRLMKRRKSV
KCNK3 block: human KCNK3 channel inhibitors, primary screen, CHO cells, FluxOR thallium flux, B-score; Potassium channel subfamily K member 3 (Homo sapiens), O14649; FluxOR fluorescence; stronger effect = lower value; B-score at 10 µM; 340,000 compounds, 0.84% hits; AID 602410, 2012;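 active = B-score under library mean minus 4 SD, starting fluorescence ratio at most library mean plus 5 SD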;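 also: more negative B-score means stronger inhibition of thallium flux through KCNK3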
Kir21 block: inhibitors of mouse Kir2.1 inward-rectifier potassium channel. HEK293-Kir2.1, FluxOR thallium flux fluorescence; stronger effect = lower value. B-score at 10 µM. AID 1672, 2009. Inward rectifier potassium channel 2 (Mus musculus), P35561. 310,000 compounds, 0.85% hits;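 active = fluorescence ratio B-score at or below minus 3 SD of library scores, with starting-brightness B-score within 2 SD, cut at about -4.2 in these data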;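 also: channel flux triggered by added potassium and thallium sulfate stimulus; B-score of peak minus minimum fluorescence over baseline after thallium stimulus; more negative B-score means stronger Kir2.1 block with less thallium influx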
KCNK9 block conf: KCNK9 potassium channel inhibitors, confirmation, HEK293 cells, thallium flux, duplicate | shares compounds with KCNK9 block | FluxOR thallium flux fluorescence | inhibition, % at 10 µM | 4,900 compounds, 43% hits;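 active = thallium signal inhibited by more than 5 SD of the compound-free buffer control wells, on both duplicate plates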
Kir21 sel: mouse Kir2.1 channel inhibition, confirmation, selectivity assay for KCNK9 modulator project, cell-based, HEK293, thallium flux; Kir2.1 cells, FluxOR thallium flux fluorescence; 4,900 compounds, 4% hits; shares compounds with KCNK9 block; AID 492993, 2010; inhibition, % at 10 µM;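 active = thallium signal drop more than 5 SD beyond the mean of the no-compound control wells, seen in both duplicate plates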;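 also: signal is fluorescence rise after thallium addition divided by baseline fluorescence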
KCNK9 uninduced: thallium flux in non-induced HEK293 cells, confirmation, counter-screen for KCNK9 inhibitor project, cell-based, second counter screen, non-induced KCNK9-HEK293. FluxOR thallium flux. AID 492997, 2010. shares compounds with KCNK9 block. inhibition, % at 10 µM. 4,900 compounds, 40% hits;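 active = thallium signal drop beyond 5 SD of the untreated control mean, on both duplicate plates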
Large screens that a line does not name were inactive (follow-up assays come after a bar, where shown).

O=C(NCC(c1ccco1)N1CCN(c2ccc(F)cc2)CC1)C1CCCCC1 (stereo not drawn)	KCNK9 block -13.7 | KCNK9 block conf 43.5% | Kir21 sel inactive | KCNK9 uninduced 38.5%
C[C@H](CO)N1C[C@H](C)[C@@H](CN(C)C(=O)Nc2ccc(C(F)(F)F)cc2)Oc2c(NS(=O)(=O)c3cn(C)cn3)cccc2C1=O	none (no result: hERG protect, KCNQ1 pot, KCNQ1 block, KCNK9 block, Kir21 block)
CC1C(=NO)C(C)C(c2ccc(N(C)C)cc2)NC1c1ccc(N(C)C)cc1 (stereo not drawn)	none | KCNK9 block conf inactive | Kir21 sel inactive | KCNK9 uninduced inactive
COc1ccc(-c2csc(Nc3ncccc3C)n2)cc1	none | KCNK9 block conf inactive | Kir21 sel inactive | KCNK9 uninduced inactive
C=CCN1c2ccccc2[C@]23C[C@@H](C(=O)OC)N(C(=O)NCCC)C2=NC(C(=O)OC)=C(C(=O)OC)[C@H]13	KCNK9 block -9.28 | KCNK9 block conf 32.5% | Kir21 sel inactive | KCNK9 uninduced 29.5%
COc1ccc(OC)c(S(=O)(=O)NCC(c2cccs2)N2CCc3ccccc3C2)c1 (stereo not drawn)	KCNK9 block -9.09 | KCNK9 block conf inactive | Kir21 sel inactive | KCNK9 uninduced inactive
Nc1[nH]n2c(=O)c3c(nc2c1N=Nc1ccc(Cl)cc1)CCCC3	KCNK9 block -9.6 | KCNK9 block conf 39% | Kir21 sel inactive | KCNK9 uninduced inactive
Cc1ccc(NC(=O)CCSc2nnc(C)o2)cc1	none
COc1ccc(C(=O)NNC(=S)NC(=O)c2cccs2)cc1	KCNK9 block -9.1 | KCNK9 block conf inactive | Kir21 sel inactive | KCNK9 uninduced inactive
COc1cccc(NC(=O)NCc2c(-c3ccccc3)noc2C)c1	none
CCOC(=O)COn1c(=O)c(-c2cccs2)[n+]([O-])c2ccccc21	KCNK9 block -8.32 | KCNK9 block conf 46.5% | Kir21 sel inactive | KCNK9 uninduced 47.0%
Cc1ccccc1C(=O)NC1CC2CCCC(C1)N2Cc1ccccc1 (stereo not drawn)	none | KCNK9 block conf inactive | Kir21 sel inactive | KCNK9 uninduced inactive
CC(C)C[C@H]1C(=O)N2CCC[C@H]2[C@]2(O)O[C@](NC(=O)C3C=C4c5cccc6[nH]c(Br)c(c56)C[C@H]4N(C)C3)(C(C)C)C(=O)N12 (stereo partly drawn)	KCNQ1 block 7 | KCNK9 block conf inactive | Kir21 sel inactive | KCNK9 uninduced inactive
CCOc1ccc(C(=O)C(C)OC(=O)Cn2c(C)csc2=O)cc1 (stereo not drawn)	none
Cc1cccc(NC(=O)N2C3CCCC2CC(NC(=O)C(C)(C)C)C3)c1 (stereo not drawn)	none
CCOc1ccc2nc(N3C(=O)/C(=C/c4ccccc4)NC3=S)sc2c1	hERG protect 45, KCNQ1 pot 134 | KCNK9 block conf inactive | Kir21 sel inactive | KCNK9 uninduced inactive
Cc1ccc(NC(=S)NCC2CCN(C(C)c3ccccc3)C2)cc1 (stereo not drawn)	none
COc1ccc2c(c1)C(SCC(=O)NCCc1ccccc1)CC(C)(C)O2 (stereo not drawn)	none | KCNK9 block conf inactive | Kir21 sel inactive | KCNK9 uninduced inactive
COc1cc(OC)c(OC)cc1CN1CCN(c2ccc(F)cc2)CC1	none | KCNK9 block conf inactive | Kir21 sel inactive | KCNK9 uninduced inactive
